Screening data as filed in PubChem BioAssay.
In the library only some 3% were active in any assay of this set; here they are far more common.
DSG3 Ab inh: inhibitors of pemphigus antibody binding to DSG3, primary screen, biochemical, bead-based, flow cytometry, scFv-GFP | Desmoglein-3 (Homo sapiens), P32926 | DSG3-coupled beads, scFv-anti-DSG3-GFP binding; hits give low values | binding (percent of control), % at 10 µM | 0.48% of 310,000 active;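 active means binding more than 3 SD below its plate's average and above zero; inconclusive means below that plate limit but binding exactly zero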;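 further: hits lower antibody fragment binding to DSG3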
SENP1 FRET inh: human SENP1 catalytic domain inhibitors, primary screen, biochemical, FRET, uHTS | AID 624204, 2012 | inhibition, % at 10 µM | Sentrin-specific protease 1 (Homo sapiens), Q9P0U3 | recombinant SENP1 catalytic domain, CyPet-SUMO1-YPet FRET cleavage | 0.21% of 360,000 active;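 active means inhibition at least 30% at 10 µM, raw YFP signal under a set limit, fluorescence ratio 0.5 to 1.5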
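Assay system – human recombinant His6-tagged SENP1 catalytic domain enzyme · Input – SENP1 enzyme, 20 pM final · Buffer or medium – Tris pH 8 buffer plus EDTA, NaCl, BME, BSA, NP40, catalase · Schedule – 50 min reaction at room temperature · Technique – FRET read of cyan and yellow fluorescence · Control set – no-enzyme wells low, DMSO-plus-enzyme wells high control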
HNF4A DNA FP: change in binding of human HNF4A to DNA, primary screen, biochemical, fluorescence polarization, FITC-DNA; AID 1224865, 2016; Hepatocyte nuclear factor 4-alpha (Homo sapiens), P41235; 1 h; activity change, % at 10 µM; 0.3% of 360,000 active; in the data active means activity change above about 30%, passing the limit was not always enough
Target sequence (P41235 whole entry, looked up): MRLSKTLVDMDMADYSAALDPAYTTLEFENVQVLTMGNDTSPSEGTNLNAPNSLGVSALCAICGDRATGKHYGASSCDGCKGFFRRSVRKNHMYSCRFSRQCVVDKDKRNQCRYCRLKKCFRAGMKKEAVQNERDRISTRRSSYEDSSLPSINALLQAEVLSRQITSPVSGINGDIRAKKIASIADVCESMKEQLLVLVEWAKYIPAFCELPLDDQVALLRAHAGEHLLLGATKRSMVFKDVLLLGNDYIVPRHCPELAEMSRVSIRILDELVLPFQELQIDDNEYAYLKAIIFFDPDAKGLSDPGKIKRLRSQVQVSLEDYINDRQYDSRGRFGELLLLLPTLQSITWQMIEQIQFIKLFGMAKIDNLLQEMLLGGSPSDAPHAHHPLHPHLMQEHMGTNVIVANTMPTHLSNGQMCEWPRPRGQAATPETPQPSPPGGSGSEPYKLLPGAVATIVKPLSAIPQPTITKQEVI
Cardio protect: cardioprotection against H2O2-induced cell death, primary screen, uHTS, H9c2 cells, ATPLite luminescence; H9c2 cardiomyocytes, H2O2 injury protection, 2 h; protection from H2O2 cell death, % at 20 µM; 0.63% of 360,000 active;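 active means compounds giving at least 50% protection of heart cells from peroxide-induced death in the single-dose screen, raw or plate-pattern-corrected value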
Granule exo inh: LAMP-1 surface exposure blockers, TALL-104 cells – cell-based, flow cytometry, MLPCN library, primary screen. TALL-104 LAMP-1 surface exposure; cells stimulated with thapsigargin and PMA. 0.66% of 360,000 active. inhibition, % at 10 µM. AID 651702, 2012;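 active means inhibition above about 55%, limit read from the data; inconclusive means no clear call, values can overlap the other calls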
Myeloid diff 2: induction of myeloid progenitor differentiation, primary screen, cell-based, flow cytometry, MLPCN library; ER-HoxA9 myeloid progenitors, lysozyme-GFP differentiation; calls only at 10 µM; AID 624256, 2012; 1% of 360,000 active;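 active means normalized GFP-positive differentiation at or above the plate's own cutoff, the solvent-only control mean plus 3 SD; inconclusive means no clear call, values can overlap the other calls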;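 further: cells exposed to compound for four days before flow analysis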
Granule exo CP1: inhibitors of lytic granule exocytosis, confirmation, TALL-104 cells, flow cytometry, Cherry Pick01. shares compounds with Granule exo inh. LAMP-1 externalization; stimulated with PMA plus thapsigargin. inhibition, % at 10 µM. 11% of 1,500 active. AID 651954, 2012; in the data active means inhibition above about 60%
Of the large screens only hits and unclear results are named; the others gave an inactive call (follow-up assays come after a bar, where shown).

Fc1ccc(Nc2nc(NCc3ccco3)c3ccccc3n2)cc1	Granule exo inh 86 | Granule exo CP1 inactive
O=C(Nc1ccc(Cl)cc1F)c1ccc2c(c1)C(=O)N(Cc1ccncc1)C2=O	none (no result: DSG3 Ab inh)
COc1ccc(C(=O)CCN2CCN(c3ccc(OC)cc3)CC2)cc1	Granule exo inh 101.2 (no result: Myeloid diff 2) | Granule exo CP1 inactive
COc1ccc(C(=O)Nc2ccc(NC(=O)c3ccco3)cc2)cc1	none
O=C(Nc1nc2ccc(SC(F)F)cc2s1)c1ccc(NS(=O)(=O)c2ccc(F)c(F)c2)cc1	Granule exo inh 76 | Granule exo CP1 104
COc1ccc(NC(=O)CC2Nc3cccc4cccc(c34)NC2=O)cc1 (centres undefined)	Granule exo inh 60.8 | Granule exo CP1 inactive
COC(=O)c1cn(C(=O)c2ccc(OC)cc2)c2ccccc12	Granule exo inh 70.2 | Granule exo CP1 inactive
CN1CCC(N(C)C(=O)c2ccc(Cl)c(S(=O)(=O)N3CCCCC3)c2)CC1	none
Cc1ccc(CN2C(=O)c3ccccc3NC2c2cc(Br)ccc2O)cc1 (centres undefined)	Granule exo inh 74.1 | Granule exo CP1 inactive
CCN(CC)CCCNc1ccc(-c2nnc(-c3ccc(OCC(C)C)cc3)o2)cn1	Granule exo inh 61.6, Myeloid diff 2 inconclusive | Granule exo CP1 94.7
CCOc1ccccc1NC(=O)Cn1[nH]c(=O)c2ccccc2c1=O	none
COc1ccc(-c2c(C#N)c(N)nc3sc(C(=O)c4ccccc4)c(N)c23)cc1	none
COc1cccc(-c2cc3nc(C)cc(N4CCN(C(=O)c5ccoc5)CC4)n3n2)c1	none (no result: DSG3 Ab inh)
CC(C)C(NC(=O)c1ccccc1)C(=O)OCC(=O)N1CCCC1 (centres undefined)	none (no result: DSG3 Ab inh)
COC(=O)[C@]12CCCCC=C1N(Cc1ccccc1)C(=O)[C@H](CC(=O)N1CCN(C(=O)c3ccco3)CC1)C2	none (no result: DSG3 Ab inh, Cardio protect)
COCCNC(=O)CNC(=S)N(CCCN1CCOCC1)Cc1cccs1	none
COc1ccc(N2C(=O)CC(Sc3nnc(-c4ccccc4)o3)C2=O)cc1 (centres undefined)	Granule exo inh 57.1 | Granule exo CP1 86.9
COc1ccc(CN2C(=O)CN(S(C)(=O)=O)CC2(C)C(=O)NC(C)C)cc1OC (centres undefined)	none (no result: DSG3 Ab inh, Cardio protect)
CCCCCCSc1ccc(-c2nc3ccccn3c2NCCCC)cc1	Granule exo inh 70.5 | Granule exo CP1 inactive
CC1COCC(C)N1C1=C(Cl)C(=O)c2ccccc2C1=O (centres undefined)	Granule exo inh 91, Myeloid diff 2 inconclusive | Granule exo CP1 60
CCCCCc1c(-c2ccccc2OC)ncn1CCc1ccccc1OC	Granule exo inh 67.7, Myeloid diff 2 inconclusive (no result: DSG3 Ab inh, Cardio protect) | Granule exo CP1 inactive
O=C(Cc1ccccc1)Nc1cccc(-c2nc3ncccc3o2)c1	none
Cc1cc(C)nc(/N=C(\N)Nc2cccc(OCc3ccccc3)c2)n1	Granule exo inh 85.3 | Granule exo CP1 inactive
O=C(CNC1CCCCC1)Nc1ccc(S(=O)(=O)N2CCCCC2)cc1	Granule exo inh 78.0 | Granule exo CP1 inactive
CCc1ccccc1NC(=O)CNC(=O)c1ccc(-n2cncn2)c([N+](=O)[O-])c1	Granule exo inh 66.4 | Granule exo CP1 inactive
O=C(O)c1ccccc1C=NNc1ccc([N+](=O)[O-])cn1	none (no result: DSG3 Ab inh)
COc1cc2c(cc1OC)CN(c1ccc([N+](=O)[O-])cc1Cl)CC2	Granule exo inh 69.6, Myeloid diff 2 inconclusive | Granule exo CP1 inactive
O=C(Nc1ccc(S(=O)(=O)Nc2ccccc2)cc1)c1ccc(CN2CCOCC2)cc1	Granule exo inh 75.7 | Granule exo CP1 inactive
CCOC(=O)N1CCN(C(=O)CN(C2CCCCC2)S(=O)(=O)c2ccc(F)cc2)CC1	none
